Converted amounts (≈) assume the structure as drawn.
What was measured:
Format in all cases: functional
[1] = tested on: Lichtheimia corymbifera; assay: In vitro inhibition of Absidia corymbifera 272 growth for 24 hours.
Summary of the method: (§1)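 Filamentous isolates tested by microdilution per NCCLS M27-A in RPMI 1640 plus L-glutamine, buffered with 0.165 M MOPS to pH 7.0. Final inoculum 5 × 10^3 cfu/mL. Compounds in DMSO (final ≤2%), 2-fold series over 1000–0.24 µmol/L. Plates held at 35 °C and read visually after 24 and 48 h. MIC taken as 80% inhibition of control growth; determined twice in duplicate.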

[2] = tested on: Lichtheimia corymbifera; assay: In vitro inhibition of Absidia corymbifera 272 growth for 48 hours.; conditions: Lichtheimia corymbifera, 48 h; read-out: MIC; summary of the method: as §1
[3] = tested on: Clavispora lusitaniae; assay: Inhibition of Candida lusitaniae 2446/I growth for 48 hours in vitro.; conditions: Clavispora lusitaniae, 48 h; read-out: MIC
Summary of the method: (§2)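 NCCLS M27-A broth microdilution in RPMI 1640 with L-glutamine and 0.165 M MOPS, pH 7.0. Isolates kept on Sabouraud dextrose agar. Inoculum 5 × 10^3 cfu/mL final. Compounds were diluted in DMSO (≤2% final) and tested in 2-fold dilutions of 1000–0.24 µmol/L. Incubation at 35 °C, OD540 read at 24 and 48 h. MIC = 80% growth inhibition versus control; assays run twice in duplicate.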

[4] = tested on: Candida albicans; assay: Inhibition of Candida albicans ATCC 44859 growth for 24 hours in vitro.; conditions: Candida albicans, ATCC 44859, 24 h; read-out: MIC; summary of the method: as §2
[5] = tested on: Candida albicans; assay: Inhibition of Candida albicans ATCC 90028 for 24 hours in vitro.; conditions: Candida albicans, ATCC 90028, 24 h; read-out: MIC; summary of the method: as §2
[6] = tested on: Candida parapsilosis; assay: Inhibition of Candida parapsilosis ATCC 22019 growth for 48 hours in vitro.; conditions: Lodderomyces parapsilosis, ATCC 22019, 48 h; read-out: MIC; summary of the method: as §2
[7] = tested on: Clavispora lusitaniae; assay: Inhibition of Candida lusitaniae 2446/I growth for 24 hours in vitro.; conditions: Clavispora lusitaniae, 24 h; read-out: MIC; summary of the method: as §2
[8] = tested on: Pichia kudriavzevii; assay: Inhibition of Candida krusei ATCC 6258 growth for 48 hours in vitro.; summary of the method: as §2
[9] = tested on: Candida tropicalis; assay: Inhibition of Candida tropicalis 156 growth for 48 hours in vitro.; summary of the method: as §2
[10] = tested on: Candida albicans; assay: Inhibition of Candida albicans ATCC 90028 for 48 hours in vitro.; conditions: Candida albicans, ATCC 90028, 48 h; read-out: MIC; summary of the method: as §2
[11] = tested on: Candida parapsilosis; assay: Inhibition of Candida parapsilosis ATCC 22019 growth for 24 hours in vitro.; conditions: Lodderomyces parapsilosis, ATCC 22019, 24 h; read-out: MIC; summary of the method: as §2
[12] = tested on: Pichia kudriavzevii; assay: Inhibition of Candida krusei ATCC 6258 growth for 24 hours in vitro.; summary of the method: as §2
[13] = tested on: Aspergillus fumigatus; assay: Inhibition of Aspergillus fumigatus 231 growth for 48 hours in vitro.; conditions: Aspergillus fumigatus, 48 h; read-out: MIC; summary of the method: as §1
[14] = tested on: Candida albicans; assay: Inhibition of Candida albicans ATCC 44859 growth for 48 hours in vitro.; conditions: Candida albicans, ATCC 44859, 48 h; read-out: MIC; summary of the method: as §2
[15] = tested on: Pichia kudriavzevii; assay: Inhibition of Candida krusei E28 growth for 48 hours in vitro.; summary of the method: as §2
[16] = tested on: Pichia kudriavzevii; assay: Inhibition of Candida krusei E28 growth for 24 hours in vitro.; conditions: Pichia kudriavzevii, 24 h; read-out: MIC; summary of the method: as §2
[17] = tested on: Nakaseomyces glabratus; assay: Inhibition of Candida glabrata 20/I growth for 24 hours in vitro.; summary of the method: as §2
[18] = tested on: Nakaseomyces glabratus; assay: Inhibition of Candida glabrata 20/I growth for 48 hours in vitro.; summary of the method: as §2
[19] = Lichtheimia corymbifera, 24 h, read-out: MIC
[20] = Pichia kudriavzevii, ATCC 6258, 48 h, read-out: MIC
[21] = Pichia kudriavzevii, ATCC 6258, 24 h, read-out: MIC
[22] = Pichia kudriavzevii, 48 h, read-out: MIC

CC(C)(C)C(=O)OCC1C=C(c2ccc(Cl)c(Cl)c2)C(=O)O1 (stereo in doubt; (-)2c)
MIC [1]: 5.36 uM l-1
MIC [2]: 62.5 µM (≈ 21.5 µg/mL)
MIC [3]: 7.81 µM (≈ 2.68 µg/mL)
MIC [4]: 1.95 µM (≈ 0.669 µg/mL)
MIC [5]: 3.91 µM (≈ 1.34 µg/mL)
MIC [6]: 15.6 µM (≈ 5.36 µg/mL)
MIC [7]: 3.91 µM (≈ 1.34 µg/mL)
MIC [8]: 10.73 uM l-1
MIC [9]: 5.36 uM l-1
MIC [10]: 7.81 µM (≈ 2.68 µg/mL)
MIC [11]: 7.81 µM (≈ 2.68 µg/mL)
MIC [12]: 2.68 uM l-1
MIC [13]: 7.81 µM (≈ 2.68 µg/mL)
MIC [14]: 3.91 µM (≈ 1.34 µg/mL)
MIC [15]: 5.36 uM l-1
MIC [16]: 7.81 µM (≈ 2.68 µg/mL)

C[C@@H]1[C@H](O)[C@@H](C)/C=C/C=C/C=C/C=C/C=C/C=C/C=C/[C@H](O[C@@H]2O[C@H](C)[C@@H](O)[C@H](N)[C@@H]2O)C[C@@H]2O[C@](O)(C[C@@H](O)C[C@@H](O)[C@H](O)CC[C@@H](O)C[C@@H](O)CC(=O)O[C@H]1C)C[C@H](O)[C@H]2C(=O)O [AMPHOTERICIN B]
MIC [1, 19]: 2.16 µM (≈ 2 µg/mL)
MIC [2]: 2.16 µM (≈ 2 µg/mL)
MIC [17]: 2 µg/mL (≈ 2.16 µM)
MIC [3]: 2.16 µM (≈ 2 µg/mL)
MIC [4]: 1.08 µM (≈ 0.998 µg/mL)
MIC [5]: 2.16 µM (≈ 2 µg/mL)
MIC [6]: 2.16 µM (≈ 2 µg/mL)
MIC [7]: 2.16 µM (≈ 2 µg/mL)
MIC [8, 20]: 4.33 µM (≈ 4 µg/mL)
MIC [10]: 2.16 µM (≈ 2 µg/mL)
MIC [11]: 2.16 µM (≈ 2 µg/mL)
MIC [18]: 2 µg/mL (≈ 2.16 µM)
MIC [12, 21]: 2.16 µM (≈ 2 µg/mL)
MIC [13]: 0.54 µM (≈ 0.499 µg/mL)
MIC [14]: 1.08 µM (≈ 0.998 µg/mL)
MIC [15, 22]: 4.33 µM (≈ 4 µg/mL)
MIC [16]: 2.16 µM (≈ 2 µg/mL)

CC(=O)N1CCN(c2ccc(OCC3COC(Cn4ccnc4)(c4ccc(Cl)cc4Cl)O3)cc2)CC1 (stereo not drawn) [KETOCONAZOLE]
MIC [1, 19]: 31.2 µM (≈ 16.6 µg/mL)
MIC [2]: 31.2 µM (≈ 16.6 µg/mL)
MIC [3]: 0.11 µM (≈ 0.0585 µg/mL)
MIC [4]: 0.11 µM (≈ 0.0585 µg/mL)
MIC [5]: < 0.056 µM
MIC [6]: 0.11 µM (≈ 0.0585 µg/mL)
MIC [7]: 0.056 µM (≈ 0.0298 µg/mL)
MIC [8, 20]: 1.96 µM (≈ 1.04 µg/mL)
MIC [10]: < 0.056 µM
MIC [11]: 0.11 µM (≈ 0.0585 µg/mL)
MIC [12, 21]: 1.96 µM (≈ 1.04 µg/mL)
MIC [13]: 15.6 µM (≈ 8.31 µg/mL)
MIC [14]: 0.11 µM (≈ 0.0585 µg/mL)
MIC [15, 22]: 3.91 µM (≈ 2.08 µg/mL)
MIC [16]: 3.91 µM (≈ 2.08 µg/mL)
